# Screening results deposited in PubChem by several laboratories.
# ABCB6 inh MLPCN: ABCB6 transporter inhibitors, primary screen, K562-ABCB6 cells, flow cytometry, MLPCN library; ATP-binding cassette sub-family B member 6 (Homo sapiens), Q9NP58; K562-ABCB6 porphyrin accumulation, 1 h; hits give low values; fluorescence ratio to DMSO, % at 10 µM; actives 0.19% (n = 360,000); AID 602162, 2011;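 active means fluorescence ratio to DMSO below 75%, the collection mean minus 3 SD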;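 further: signal is porphyrin accumulated inside mitochondria; 100% equals median channel fluorescence of DMSO control wells; lower ratio means ABCB6 inhibition with less porphyrin fluorescence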
# AHR act: AHR activators, primary screen, cell-based, luminescence, luciferase reporter, human | activation, % at 5 µM | AHR-responsive luciferase reporter cells | Aryl hydrocarbon receptor (Homo sapiens), P35869 | AID 2796, 2010 | actives 2.5% (n = 320,000); in the data active means activation above about 47%;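 further: 0% = vehicle wells and 100% = reference agonist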
# STAT3 act: IL-6 driven STAT3 reporter potentiators, primary screen, U3A cells, luciferase, luminescence, MLSCN library; IL-6 STAT3-luciferase reporter; 100% = signal with IL-6 EC80 alone; activation (% of control), % at 5.6 µM; actives 0.91% (n = 190,000); AID 871, 2007;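 active means activation above the screen-wide mean of compound activation plus 3 SD, cut at about 130% in these data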;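 further: 0% = background luminescence of wells with medium and substrate only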
#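 Test system: human U3A cells carrying STAT3-luciferase construct; control set: IL-6-only wells as 100% reference; timing: compound pre-incubation 1 h before IL-6, then 6 h stimulation at 37 °C; also added: IL-6 stimulus at 33 ng/mL final; evaluation: % activation versus median of IL-6-stimulated wells; detection: reporter luminescence signal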
# FXN GAA850 act: FXN promoter activators, primary screen, cell-based, luciferase luminescence, HEK293 lucGAA850; activation, % at 6 µM; HEK293 lucGAA850 FXN promoter luciferase reporter, 24 h; percent of 10 µM SAHA response; actives 0.56% (n = 360,000);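 active means activation above the average of all compounds screened plus 3 SD, cutoff fixed separately per campaign, cut at about 7.5% in these data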;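 further: 0% = DMSO wells and 100% = 10 µM SAHA wells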
# GAA30 FXN cntr: GAA30 FXN promoter activators, confirmation, counter-screen for GAA850 frataxin promoter activator project, cell-based, luminescence, HEK293, lucGAA30, triplicate; HEK293 lucGAA30 FXN promoter luciferase, 24 h; DMSO = 0%, 5 µM ipriflavone = 100%; shares compounds with FXN GAA850 act; actives 66% (n = 1,900); activation, % at 6 µM; AID 588350, 2011;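 active means mean activation above the mean of solvent-only control wells plus 3 SD, cut at about 22% in these data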;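 further: counterscreen of GAA850 promoter hits where activity marks nonselective or luminescence artifacts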
# FXN GAA850 conf: FXN GAA850 promoter activators in reporter cells, confirmation, cell-based, luminescence, HEK293 lucGAA850, triplicate; shares compounds with FXN GAA850 act; actives 86% (n = 1,900); HEK293 lucGAA850 FXN promoter luciferase reporter, 24 h; 100% = activation by SAHA; AID 588351, 2011; activation, % at 6 µM;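 active means mean activation above a set limit taken from the primary screen, cut at about 8% in these data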;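 further: 0% = DMSO wells and 100% = 10 µM SAHA wells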
# Numbers without * were called inactive; x = no result shown. Only some compounds are listed: those with a hit (about 3.3% of all), similar ones and a draw of the others.
SMILES,ABCB6 inh MLPCN,AHR act,STAT3 act,FXN GAA850 act,GAA30 FXN cntr,FXN GAA850 conf
C=CCN=C1CC(C)(C)C(C(=O)OC)C(O)=C1C(=O)CCC (stereo not drawn),102.0,0.0,116.1,5.3,x,x
Cc1nnc(NC(=O)C2=COCCO2)s1,101.0,1.0,x,2.6,x,x
O=C1C=CC(=C(c2ccc(O)cc2)c2ccc(O)cc2)C=C1,96.0,-2.8,x,8.6*,28.7*,36.8*
CCOC(=O)c1[nH]c(C)c(C(=O)Nc2ccc3c(c2)OCCO3)c1C,97.0,7.8,92.5,-3.4,x,x
c1ccc(CNc2nc(NCc3ccccc3)c3sccc3n2)cc1,93.0,x,x,10.2*,46.1*,16.6*
CCc1ccc(OCc2ccc(C(=O)OC)o2)cc1,106.0,3.5,x,7.6*,78.0*,27.7*
O=S(=O)(Nc1c(O)ccc2ccccc12)c1cccc2ccccc12,105.0,39.0,x,-2.9,x,x
CCc1ccc(S(=O)(=O)NCCc2cn3ccc(C)cc3n2)s1,99.0,2.3,101.2,0.0,x,x
Cc1cc(C)n2nc(/C(C#N)=C/c3ccccn3)c(C#N)c2n1,108.0,6.4,92.0,15.6*,32.2*,36.8*
O=[N+]([O-])c1ccccc1Nc1c2ccccc2nc2ccccc12,94.0,3.1,86.6,9.6*,32.1*,16.3*
Cc1ccc(OCc2cc(C(=O)N3CC4C[C@@H]5CC3C[C@H](C4)C5)no2)cc1C,98.0,13.4,x,9.0*,97.2*,30.8*
COc1ccccc1NC(=S)N1CCN(C/C=C/c2ccccc2)CC1,104.0,0.9,103.3,0.1,x,x
COCCNc1nnc(SCC(=O)NNC(=O)c2ccccc2)s1,96.0,2.2,106.5,1.3,x,x
COc1ccc(NCCC(O)c2ccc(Cl)cc2)cc1 (stereo not drawn),98.0,4.2,x,2.5,x,x
Cc1ccccc1OCC(=O)Nc1ccccc1-c1ccccc1NC(=O)COc1ccccc1C,101.0,8.7,100.3,15.2*,15.3,11.4*
C=CCn1c(-c2cccs2)nc2nc3ccccc3nc21,98.0,70.3*,124.6,8.1*,80.4*,24.3*
CC1CN(c2cc(=O)n(-c3ccccc3)c(=O)[nH]2)CC(C)O1 (stereo not drawn),97.0,-1.9,103.2,8.1*,16.5,6.4
CN(Cc1ccccc1)c1nc(N)c([N+](=O)[O-])c(NCc2ccccc2)n1,100.0,2.2,113.8,7.7*,34.7*,11.6*
Cc1[nH]n(-c2ccccc2)c(=O)c1/C=C1\C=NN=C1c1ccccc1,91.0,5.4,x,1.4,x,x
O=C(NCC(=O)N1CCN(C(=O)c2ccco2)CC1)c1ccc(Br)cc1,90.0,-2.4,x,2.4,x,x
CCn1ccnc1CN(C)C(=O)C1CCC(=O)N(CCc2cccc(F)c2)C1 (stereo not drawn),97.0,3.7,x,0.5,x,x
CCOc1ccc(S(=O)(=O)Nc2cc(SCC(=O)O)c(O)c3ccccc23)cc1,108.0,x,x,2.5,x,x
COc1ccc2c(c1OC)C(=O)N(c1cccc(C(F)(F)F)c1)C2,100.0,-6.9,111.5,18.1*,99.2*,38.4*
COc1ccc([C@@H]2[C@@H]3C(=O)N(C(C)(C)C)C(=O)[C@@H]3[C@]3(CC(C)C)C(=O)N(c4ccccc4)C(=O)N23)cc1,103.0,6.6,x,14.7*,40.4*,18.4*
c1ccc(C[C@H]2CN=C(Nc3ccccc3)N2CCCC2CCCC2)cc1,100.0,-3.3,x,-1.0,x,x
